Measured values published in ChEMBL document CHEMBL1138747, “Synthesis and structure--activity relationship in a class of indolebutylpiperazines as dual 5-HT(1A) receptor agonists and serotonin reuptake inhibitors” (J Med Chem, 2004).
Several values for one entry are separate records, joined by “and”; a condition that tells them apart may be missing. Equal values may be shown once.

Key:
[1] = target: T1, 5-hydroxytryptamine receptor 2C (Rattus norvegicus, UniProt P08909); test: Inhibition of rat hydroxytryptamine 2C receptor
T1 sequence (P08909 whole entry): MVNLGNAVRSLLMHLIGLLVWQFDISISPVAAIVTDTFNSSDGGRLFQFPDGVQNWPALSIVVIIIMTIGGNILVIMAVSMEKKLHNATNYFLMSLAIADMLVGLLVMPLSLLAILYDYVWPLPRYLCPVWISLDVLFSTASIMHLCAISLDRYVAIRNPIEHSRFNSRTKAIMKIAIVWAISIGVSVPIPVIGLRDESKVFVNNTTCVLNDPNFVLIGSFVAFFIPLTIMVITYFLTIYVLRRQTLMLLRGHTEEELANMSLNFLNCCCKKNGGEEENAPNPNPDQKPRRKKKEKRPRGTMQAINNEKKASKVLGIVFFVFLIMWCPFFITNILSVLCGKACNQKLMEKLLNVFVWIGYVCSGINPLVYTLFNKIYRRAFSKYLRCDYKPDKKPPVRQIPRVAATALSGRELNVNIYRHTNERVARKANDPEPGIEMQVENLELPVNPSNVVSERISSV

[2] = target: D(2) dopamine receptor (Rattus norvegicus, UniProt P61169); test: Displacement of [3H]spiperone from dopamine D2 receptor of rat striatal membranes; assay type: cell membranes, Membrane
How it was run: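 IC50 from 5–10 compound concentrations, each in triplicate, taken as the concentration (nM) giving 50% inhibition of specific radioligand binding.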

[3] = target: 5-hydroxytryptamine receptor 7 (Rattus norvegicus, UniProt P32305); test: Inhibition of rat hydroxytryptamine 7 receptor
[4] = Inhibition of kappa opioid receptor
[5] = target: 5-hydroxytryptamine receptor 2A (Rattus norvegicus, UniProt P14842); test: Inhibition of rat hydroxytryptamine 2A receptor
[6] = Inhibition of histamine H1 receptor
[7] = target: 5-hydroxytryptamine receptor 6 (Rattus norvegicus, UniProt P31388); test: Inhibition of rat hydroxytryptamine 6 receptor
[8] = target: T2, Serotonin 3 (5-HT3) receptor (Rattus norvegicus, UniProt P35563+Q9JJ16); test: Inhibition against rat hydroxytryptamine 3 receptor; assay type: protein-complex assay
T2 sequence (P35563 whole entry): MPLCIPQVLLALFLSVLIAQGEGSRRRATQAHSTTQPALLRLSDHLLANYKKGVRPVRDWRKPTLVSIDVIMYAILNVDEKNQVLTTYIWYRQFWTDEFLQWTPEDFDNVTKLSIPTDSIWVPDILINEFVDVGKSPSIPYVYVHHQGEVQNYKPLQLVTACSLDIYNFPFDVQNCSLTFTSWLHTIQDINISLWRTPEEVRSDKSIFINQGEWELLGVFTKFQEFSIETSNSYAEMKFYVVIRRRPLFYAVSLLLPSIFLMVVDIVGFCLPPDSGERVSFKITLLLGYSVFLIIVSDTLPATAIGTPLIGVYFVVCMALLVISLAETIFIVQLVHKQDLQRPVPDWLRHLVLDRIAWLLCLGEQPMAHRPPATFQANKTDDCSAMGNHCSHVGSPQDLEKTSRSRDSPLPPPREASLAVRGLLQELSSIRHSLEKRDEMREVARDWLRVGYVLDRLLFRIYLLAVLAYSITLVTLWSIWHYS
T2 sequence (Q9JJ16 whole entry): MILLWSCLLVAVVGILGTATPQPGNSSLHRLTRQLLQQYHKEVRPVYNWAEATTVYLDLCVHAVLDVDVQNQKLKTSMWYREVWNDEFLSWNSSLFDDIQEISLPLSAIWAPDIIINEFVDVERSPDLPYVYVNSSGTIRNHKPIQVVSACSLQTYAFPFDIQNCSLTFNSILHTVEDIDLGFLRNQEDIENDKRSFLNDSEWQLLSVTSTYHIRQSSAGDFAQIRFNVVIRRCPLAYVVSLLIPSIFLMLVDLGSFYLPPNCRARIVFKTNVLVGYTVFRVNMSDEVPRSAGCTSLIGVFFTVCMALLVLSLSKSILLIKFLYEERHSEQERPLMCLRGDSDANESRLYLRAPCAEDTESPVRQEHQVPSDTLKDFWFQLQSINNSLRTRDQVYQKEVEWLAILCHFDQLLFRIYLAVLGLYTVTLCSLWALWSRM

[9] = target: D(3) dopamine receptor (Rattus norvegicus, UniProt P19020); test: Inhibition of rat dopamine D3 receptor
[10] = target: T3, D(4) dopamine receptor (Rattus norvegicus, UniProt P30729); test: Inhibition of rat dopamine D4 receptor
T3 sequence (P30729 whole entry): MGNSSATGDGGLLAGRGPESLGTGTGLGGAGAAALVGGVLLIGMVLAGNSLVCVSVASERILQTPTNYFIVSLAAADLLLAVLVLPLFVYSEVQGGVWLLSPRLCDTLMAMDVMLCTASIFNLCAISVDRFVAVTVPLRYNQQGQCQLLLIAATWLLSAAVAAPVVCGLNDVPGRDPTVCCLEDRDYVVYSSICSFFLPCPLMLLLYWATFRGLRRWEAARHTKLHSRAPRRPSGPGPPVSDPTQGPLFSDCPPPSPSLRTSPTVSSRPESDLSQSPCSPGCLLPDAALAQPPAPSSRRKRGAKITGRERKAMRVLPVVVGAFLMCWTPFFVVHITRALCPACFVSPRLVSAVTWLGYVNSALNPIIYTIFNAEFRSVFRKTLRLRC

[11] = test system: Rattus norvegicus; test: Dose required to inhibit ultrasonic vocalisation on peroral administered; assay type: functional; conditions: po, read-out: ID50 (the source's name)
How it was run: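 Rat ultrasonic vocalization test. In a priming session, up to 10 grid-floor shocks were given (1.8 mA, 0.3 s, 20 s apart). Rats not vocalizing on three consecutive trials were excluded. Next day, rats were tested 2 h after dosing: five shocks, then vocalization duration recorded over 3 min. ID50 (dose for half-maximal inhibition) came from dose–response curves.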

Chain of D(2) dopamine receptor (P61169 whole entry): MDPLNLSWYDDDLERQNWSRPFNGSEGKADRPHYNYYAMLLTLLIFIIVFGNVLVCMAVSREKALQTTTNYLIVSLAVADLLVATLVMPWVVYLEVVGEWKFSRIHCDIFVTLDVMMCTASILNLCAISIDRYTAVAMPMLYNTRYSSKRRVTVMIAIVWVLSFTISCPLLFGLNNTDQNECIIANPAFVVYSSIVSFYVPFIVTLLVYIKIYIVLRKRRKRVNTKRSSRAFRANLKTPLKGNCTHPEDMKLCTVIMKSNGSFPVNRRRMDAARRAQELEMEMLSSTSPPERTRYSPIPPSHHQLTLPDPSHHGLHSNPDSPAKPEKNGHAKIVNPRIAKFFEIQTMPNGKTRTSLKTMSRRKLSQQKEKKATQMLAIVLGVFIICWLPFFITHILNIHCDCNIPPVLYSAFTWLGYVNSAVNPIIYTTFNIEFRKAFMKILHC
Chain of 5-hydroxytryptamine receptor 6 (P31388 whole entry): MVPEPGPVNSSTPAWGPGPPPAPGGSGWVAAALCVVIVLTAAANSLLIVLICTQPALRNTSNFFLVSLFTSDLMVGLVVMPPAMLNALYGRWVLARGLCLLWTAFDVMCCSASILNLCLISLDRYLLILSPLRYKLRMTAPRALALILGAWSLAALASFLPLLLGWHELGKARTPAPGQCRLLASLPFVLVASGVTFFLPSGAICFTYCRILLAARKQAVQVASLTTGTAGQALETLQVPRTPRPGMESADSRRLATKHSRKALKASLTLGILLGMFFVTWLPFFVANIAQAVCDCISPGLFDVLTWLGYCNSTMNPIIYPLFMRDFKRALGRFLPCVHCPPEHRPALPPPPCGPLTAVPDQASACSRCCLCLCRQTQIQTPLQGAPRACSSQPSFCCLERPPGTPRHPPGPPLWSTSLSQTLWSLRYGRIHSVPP
Chain of 5-hydroxytryptamine receptor 7 (P32305 whole entry): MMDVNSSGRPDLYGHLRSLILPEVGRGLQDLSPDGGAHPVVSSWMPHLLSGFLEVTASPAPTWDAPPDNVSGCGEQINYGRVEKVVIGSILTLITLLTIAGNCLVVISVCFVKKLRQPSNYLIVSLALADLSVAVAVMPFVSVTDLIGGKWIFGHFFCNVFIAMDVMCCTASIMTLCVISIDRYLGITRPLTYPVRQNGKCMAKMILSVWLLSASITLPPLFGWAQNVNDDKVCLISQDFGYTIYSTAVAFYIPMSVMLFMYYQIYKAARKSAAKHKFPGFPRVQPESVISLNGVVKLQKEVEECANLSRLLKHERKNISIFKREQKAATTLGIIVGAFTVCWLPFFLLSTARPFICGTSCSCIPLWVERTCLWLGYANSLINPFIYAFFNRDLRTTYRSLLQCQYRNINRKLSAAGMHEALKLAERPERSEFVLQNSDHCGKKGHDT
Chain of D(3) dopamine receptor (P19020 whole entry): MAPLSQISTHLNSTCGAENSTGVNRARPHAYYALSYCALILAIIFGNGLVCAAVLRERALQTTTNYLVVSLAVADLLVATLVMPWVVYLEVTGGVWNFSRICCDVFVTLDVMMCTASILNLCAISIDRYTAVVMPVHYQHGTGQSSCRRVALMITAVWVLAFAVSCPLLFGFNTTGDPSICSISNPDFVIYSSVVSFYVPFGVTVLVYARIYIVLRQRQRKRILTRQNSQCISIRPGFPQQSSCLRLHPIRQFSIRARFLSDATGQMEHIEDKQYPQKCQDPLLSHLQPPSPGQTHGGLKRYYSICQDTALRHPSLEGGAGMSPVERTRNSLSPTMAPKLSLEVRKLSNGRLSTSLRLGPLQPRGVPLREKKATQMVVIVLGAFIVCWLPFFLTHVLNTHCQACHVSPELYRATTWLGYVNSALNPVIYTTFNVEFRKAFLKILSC
Chain of 5-hydroxytryptamine receptor 2A (P14842 whole entry): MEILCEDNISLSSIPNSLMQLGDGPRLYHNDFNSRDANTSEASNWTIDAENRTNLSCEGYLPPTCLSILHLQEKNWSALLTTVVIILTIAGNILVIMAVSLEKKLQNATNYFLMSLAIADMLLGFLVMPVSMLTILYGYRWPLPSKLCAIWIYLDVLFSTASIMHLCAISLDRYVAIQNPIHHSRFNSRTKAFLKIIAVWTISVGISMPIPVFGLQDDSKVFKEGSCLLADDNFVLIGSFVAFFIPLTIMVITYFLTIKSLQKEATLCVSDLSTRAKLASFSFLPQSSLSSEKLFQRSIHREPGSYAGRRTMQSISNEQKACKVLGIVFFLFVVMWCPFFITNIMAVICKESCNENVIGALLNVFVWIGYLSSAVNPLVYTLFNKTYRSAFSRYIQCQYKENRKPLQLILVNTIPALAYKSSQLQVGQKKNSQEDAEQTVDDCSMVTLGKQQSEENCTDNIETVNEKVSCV

IC50 [1]: 2000 nM | IC50 [2]: 95 nM and 666 nM | IC50 [3]: 3900 nM | IC50 [4]: > 1000 nM | IC50 [5]: 1510 nM | IC50 [6]: 317 nM | IC50 [7]: 3000 nM | IC50 [8]: 4300 nM | IC50 [9]: 71 nM | IC50 [10]: 3400 nM
SMILES: N#Cc1ccc2[nH]cc(CCCCN3CCN(c4ccc5oc(C(N)=O)cc5c4)CC3)c2c1 [VILAZODONE]
ED50 [11]: 13 mg/kg
